Compounds with a hit are over-represented: about 1.6% of the library has one in this group of screens.
MT1-MMP act inh – blockers of MT1-MMP proenzyme processing, primary screen, HT1080 RFP-PRO-GFP cells, GFP/RFP fluorescence; Matrix metalloproteinase-14 (Homo sapiens), P50281; actives 0.061% (n = 360,000); GFP/RFP ratio fluorescence, overnight; percent of plate control window, DMSO zero; GFP/RFP ratio change, % at 20 µM; AID 651647, 2012;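 active = GFP/RFP ratio change of at least 30% with cell ATP level not reduced by more than half and red fluorescence within 50% of control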
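Material: RFP-PRO-GFP reporter HT1080 cells. Dosing: single-point 20 µM compound, 1% DMSO. Controls: DMSO and RFP-L50D-GFP cell wells. Timing: cells overnight before dosing, compound overnight, 37 °C, 5% CO2. Measure: GFP/RFP fluorescence ratio.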
DDE Tn6 FP inh – inhibitors of Tn6 peptide binding to fibrin DD(E), primary screen, biochemical, fluorescence polarization, human fibrin, Tn6 probe; Fibrin DD(E) TRITC-Tn6 fluorescence polarization displacement; inhibition, % at 8.3 µM; actives 0.21% (n = 370,000);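 active = inhibition above a per-campaign cutoff: mean of compounds within control limits plus 3 SD, cut at about 15% in these data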
ADAM17 inh – ADAM17 inhibitors, primary screen, biochemical, QFRET | inhibition, % at 6.95 µM | recombinant ADAM17, EDANS/DABCYL FRET peptide cleavage | AID 720648, 2013 | actives 0.83% (n = 370,000) | Disintegrin and metalloproteinase domain-containing protein 17 (Homo sapiens), P78536;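 active = inhibition above the mean of compounds lying between control limits plus 3 SD, set per campaign, cut at about 8.5% in these data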
Target sequence (P78536 215-824 limits assumed): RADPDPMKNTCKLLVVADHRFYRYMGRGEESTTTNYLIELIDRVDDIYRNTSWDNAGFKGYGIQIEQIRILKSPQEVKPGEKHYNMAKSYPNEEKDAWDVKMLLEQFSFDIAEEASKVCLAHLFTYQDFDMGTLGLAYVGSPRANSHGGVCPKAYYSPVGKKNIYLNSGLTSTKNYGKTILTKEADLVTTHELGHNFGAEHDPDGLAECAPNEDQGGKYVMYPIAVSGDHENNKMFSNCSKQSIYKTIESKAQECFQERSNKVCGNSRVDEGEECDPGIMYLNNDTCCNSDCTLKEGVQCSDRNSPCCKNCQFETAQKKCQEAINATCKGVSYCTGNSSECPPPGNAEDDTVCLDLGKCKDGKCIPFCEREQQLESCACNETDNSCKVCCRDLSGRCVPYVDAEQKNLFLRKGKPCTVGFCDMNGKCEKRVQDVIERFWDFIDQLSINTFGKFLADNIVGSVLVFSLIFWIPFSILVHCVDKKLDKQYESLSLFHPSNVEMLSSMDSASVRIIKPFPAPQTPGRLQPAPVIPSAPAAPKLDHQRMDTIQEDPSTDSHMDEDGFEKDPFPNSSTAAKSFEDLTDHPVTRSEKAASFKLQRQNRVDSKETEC
ADAM10 inh – human ADAM10 inhibitors, primary screen, biochemical, QFRET, HTS | Disintegrin and metalloproteinase domain-containing protein 10 (Homo sapiens), O14672 | recombinant ADAM10, EDANS/DABCYL FRET peptide cleavage, 3 h | inhibition, % at 7 µM | actives 0.62% (n = 370,000);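 active = inhibition above a per-campaign cutoff equal to the mean of compounds falling between control-based bounds plus 3 SD, cut at about 20% in these data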
Tn7 DDE FP – inhibitors of Tn7 peptide binding to fibrin DD(E), primary screen, biochemical, fluorescence polarization, human fibrin, Tn7 probe; Fibrinogen beta chain (Homo sapiens), P02675; actives 0.13% (n = 370,000); AID 720508, 2013; inhibition, % at 8.3 µM; FP displacement of FITC-Tn7 peptide from fibrin DD(E); 0% = median of compound wells per plate;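 active = inhibition above the mean of compounds falling within the control limits plus 3 SD of them, cut at about 14% in these data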
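Measure: % inhibition scaled between sample-field median and high-control FP; Test system: human fibrin DD(E); Quantity: 2 µM final DD(E) protein; Doses: one dose, 8.3 µM nominal; Schedule: compound with protein 10 min, then 3 h after probe, room temperature; Detection: fluorescence polarization; Medium: Tris buffer with calcium and detergent, pH 7.8.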
ADAM10 confirm – human ADAM10 inhibitors, confirmation, biochemical, QFRET, triplicate | shares compounds with ADAM10 inh | ADAM10 QFRET peptide cleavage, EDANS fluorescence | inhibition, % at 6.95 µM | actives 1% (n = 2,100) | AID 743208, 2013;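 active = inhibition above about 20% chosen separately for each screening run, limit read from the data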
ADAM17 ctr – ADAM17 inhibitors, counter-screen for ADAM10 exosite inhibitor project, biochemical, QFRET, high throughput. shares compounds with ADAM10 inh. ADAM17 QFRET peptide cleavage, EDANS fluorescence. inhibition, % at 6.95 µM. actives 0.5% (n = 2,100). AID 743214, 2013;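 active = mean triplicate inhibition above the solvent-only control wells' mean plus 3 SD, cut at about 12% in these data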
A number is an active result.

What do the screens show for `O=S(Cc1ccc(Br)cc1)Cc1nnc(SCc2ccc(Br)cc2)n1-c1ccccc1` (configuration not stated)?
MT1-MMP act inh: inactive; DDE Tn6 FP inh: inactive; ADAM17 inh: inactive; ADAM10 inh: 22; Tn7 DDE FP: inactive; ADAM10 confirm: inactive; ADAM17 ctr: inactive

Results for O=C(NN1C(=O)C2C3C=CC(C3)C2C1=O)c1ccccc1 (configuration not stated) ?
MT1-MMP act inh: inactive; DDE Tn6 FP inh: inactive; ADAM17 inh: inactive; ADAM10 inh: inactive; Tn7 DDE FP: inactive

What do the screens show for `O=C(CCc1ccc(S(=O)(=O)NC2CCCCC2)cc1)N(Cc1ccccc1)Cc1ccccc1`?
MT1-MMP act inh: inactive; DDE Tn6 FP inh: inactive; ADAM17 inh: inactive; ADAM10 inh: 21.1; Tn7 DDE FP: inactive; ADAM10 confirm: inactive; ADAM17 ctr: inactive

How did C(=C\c1ccccc1)/CN1CCN(C(c2cccs2)c2nnnn2Cc2ccccc2)CC1 (configuration not stated) do in these assays?
MT1-MMP act inh: inactive; DDE Tn6 FP inh: inactive; ADAM17 inh: inactive; ADAM10 inh: inactive; Tn7 DDE FP: inactive

Results for Cc1ccc(NC(=O)CN2CCN(c3nc(-c4ccccc4)cs3)CC2)cc1C ?
DDE Tn6 FP inh: inactive; ADAM17 inh: inactive; ADAM10 inh: 22.1; Tn7 DDE FP: inactive; ADAM10 confirm: inactive; ADAM17 ctr: inactive

Results for COC(=O)[C@]12C=CCN1[C@H](c1ccc(Cl)cc1)c1c(c3ccccc3n1S(=O)(=O)c1ccc(C)cc1)C2 ?
DDE Tn6 FP inh: inactive; ADAM17 inh: inactive; ADAM10 inh: inactive; Tn7 DDE FP: inactive

What do the screens show for `CCC(C)[C@H]1CNCCN1CC1(c2ccccc2)CC1` (some centres not stated)?
MT1-MMP act inh: inactive; DDE Tn6 FP inh: inactive; ADAM17 inh: inactive; ADAM10 inh: inactive; Tn7 DDE FP: inactive

How did COc1cc(-c2csc(N3CCC(C(N)=O)CC3)n2)cc(OC)c1OC do in these assays?
DDE Tn6 FP inh: inactive; ADAM17 inh: inactive; ADAM10 inh: inactive; Tn7 DDE FP: inactive

How did Cc1ccc(C(=O)NCCSC2CCCCC2)cc1S(=O)(=O)Nc1ccccc1 do in these assays?
MT1-MMP act inh: inactive; DDE Tn6 FP inh: inactive; ADAM17 inh: inactive; ADAM10 inh: 23.7; Tn7 DDE FP: inactive; ADAM10 confirm: inactive; ADAM17 ctr: inactive

Results for COc1ccc(CN2CCC(CNC(=O)Nc3ccccc3)CC2)cc1 ?
DDE Tn6 FP inh: inactive; ADAM17 inh: inactive; ADAM10 inh: inactive; Tn7 DDE FP: inactive

What do the screens show for `CC(C)NC(=O)c1onc(CSc2cccc3ccccc23)c1C(=O)O`?
MT1-MMP act inh: inactive; DDE Tn6 FP inh: inactive; ADAM17 inh: inactive; ADAM10 inh: 86; Tn7 DDE FP: inactive; ADAM10 confirm: inactive; ADAM17 ctr: inactive

What do the screens show for `COC(=O)[C@]12C[C@H](CC(=O)NCc3cccs3)C(=O)N(Cc3cccc4ccccc34)C1=C[C@H](COCc1ccccc1)O[C@@H]2C`?
DDE Tn6 FP inh: inactive; ADAM17 inh: inactive; ADAM10 inh: inactive; Tn7 DDE FP: inactive

Results for Cc1cc(=O)c2c(ccc3c(=O)cc(C)[nH]c32)[nH]1 ?
DDE Tn6 FP inh: inactive; ADAM17 inh: inactive; ADAM10 inh: inactive; Tn7 DDE FP: inactive

What do the screens show for `O=c1cc(NS(=O)(=O)c2ccccc2)nc(SCc2c(Cl)cccc2Cl)[nH]1`?
MT1-MMP act inh: inactive; DDE Tn6 FP inh: inactive; ADAM17 inh: inactive; ADAM10 inh: inactive; Tn7 DDE FP: inactive

Results for COc1ccccc1C(=O)NCCC(=O)Nc1ccc(S(=O)(=O)N2CC(C)CC(C)C2)cc1 (configuration not stated) ?
MT1-MMP act inh: inactive; DDE Tn6 FP inh: inactive; ADAM17 inh: 9.6; ADAM10 inh: 28.9; Tn7 DDE FP: inactive; ADAM10 confirm: inactive; ADAM17 ctr: inactive

Results for CSc1nnc(CSCc2ccc(Cl)cc2Cl)n1-c1ccccc1 ?
MT1-MMP act inh: inactive; DDE Tn6 FP inh: inactive; ADAM17 inh: inactive; ADAM10 inh: 23.2; Tn7 DDE FP: inactive; ADAM10 confirm: inactive; ADAM17 ctr: inactive

Results for CCc1c(C(=O)NNC(=S)Nc2ccc(S(=O)(=O)Nc3ncccn3)cc2)csc1C ?
MT1-MMP act inh: inactive; DDE Tn6 FP inh: inactive; ADAM17 inh: inactive; ADAM10 inh: 23.0; Tn7 DDE FP: inactive; ADAM10 confirm: inactive; ADAM17 ctr: inactive

Results for COC(=O)C[C@@H]1CC[C@@H]2[C@@H](COc3ccc(NC(=O)Nc4ccccc4)cc3C(=O)N2C)O1 ?
DDE Tn6 FP inh: inactive; ADAM17 inh: inactive; ADAM10 inh: inactive; Tn7 DDE FP: inactive

What do the screens show for `Cc1cccc(C(=O)NN2C(=O)C3C(c4ccccc4)C=CC(c4ccccc4)C3C2=O)c1` (configuration not stated)?
MT1-MMP act inh: inactive; DDE Tn6 FP inh: inactive; ADAM17 inh: inactive; ADAM10 inh: 19.8; Tn7 DDE FP: inactive; ADAM10 confirm: inactive; ADAM17 ctr: inactive

What do the screens show for `O=C1OCCN1C(=O)[C@H]1[C@H](c2ccc([N+](=O)[O-])cc2)C(c2ccccc2)=NN1c1ccccc1`?
MT1-MMP act inh: inactive; DDE Tn6 FP inh: inactive; ADAM17 inh: inactive; ADAM10 inh: 23.7; Tn7 DDE FP: inactive; ADAM10 confirm: inactive; ADAM17 ctr: inactive

Results for COc1ccc(CCNC(=O)COc2ccc(S(=O)(=O)NC3CCCCC3)cc2Cl)cc1 ?
MT1-MMP act inh: inactive; DDE Tn6 FP inh: inactive; ADAM17 inh: inactive; ADAM10 inh: 23.2; Tn7 DDE FP: inactive; ADAM10 confirm: inactive; ADAM17 ctr: inactive

How did O=C(C(=O)N1CCC(CNS(=O)(=O)c2cccc3ccccc23)CC1)c1cccs1 do in these assays?
DDE Tn6 FP inh: inactive; ADAM17 inh: inactive; ADAM10 inh: inactive; Tn7 DDE FP: inactive

Results for CN(C)c1cccc2c(S(=O)(=O)NCC3CCN(C(=O)C(=O)c4cc5ccccc5o4)CC3)cccc12 ?
DDE Tn6 FP inh: inactive; ADAM17 inh: inactive; ADAM10 inh: inactive; Tn7 DDE FP: inactive
